Most compounds without a hit are left out; they make up all but 3% or so of the library.
FID counter: compounds displacing fluorescent DNA intercalator, primary screen, artefact control for HCV NS3 helicase inhibitor project, biochemical, FID fluorescence; DNA fluorescent intercalator displacement; inhibition, % at 7.9 µM; hit rate 0.17% among 290,000; in the data active = inhibition above about 37%;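 also: higher means more ethidium bromide displaced from hairpin DNA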
ANO1 activ: TMEM16A chloride channel activators or potentiators, primary screen, cell-based, HTS. hit rate 0.3% among 340,000. Anoctamin-1 (Mus musculus), Q8BHY3. AID 623877, 2012. HEK293 TMEM16A/YFP-H148Q/I152L, iodide quench fluorescence; stronger effect = lower value. B-score at 10 µM;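 active = fluorescence-ratio B-score plate-corrected deviation score at least 3 library SD below zero, with starting fluorescence score within 5 deviations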;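 also: channel opened by trigger with iodide after compound preincubation; score built on the fluorescence ratio of max minus min over baseline; more negative score means more quench and so TMEM16A activation or potentiation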
TMEM16A inh: TMEM16A chloride channel inhibitors, primary screen, cell-based, HTS; hit rate 1.2% among 310,000; HEK293 TMEM16A/YFP iodide influx fluorescence, ionomycin; Anoctamin-1 (Mus musculus), Q8BHY3; normalized B-score (activity score, 25-100; higher = stronger inhibition) at 10 µM; AID 588511, 2011;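 active = ratio plate-corrected score three or more library SD toward inhibition, starting fluorescence score within five deviations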;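 also: score derived from kinetic fluorescence span divided by baseline fluorescence per well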
SR-BI DiI-HDL act: activators of SR-BI mediated DiI-HDL uptake, primary screen, ldlA[mSR-BI] CHO cells, DiI fluorescence; 3 h; 100 = double the neutral-control signal; activation, % at 12.5 µM; hit rate 0.096% among 320,000; AID 504775, 2011;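 active = mean replicate activation of at least 60% and every replicate at or above 60%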
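System: CHO ldlA[mSR-BI] cells / Medium: HEPES-buffered (25 mM, pH 7.4) F12 plus 0.5% BSA / Probe or stimulus: labelled HDL, 10 µg/mL / Doses: single compound concentration, delivered by pin transfer / Schedule: 3 h, 37 °C / Measured by: DiI fluorescence, bottom read / Measure: cell-associated DiI fluorescence as measure of HDL uptake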
SR-BI HDL uptake: inhibitors of SR-BI mediated HDL lipid uptake, primary screen, ldlA[mSR-BI] cells, fluorescence, single point; inhibition, % at 12.5 µM; Scavenger receptor class B member 1 (Mus musculus), Q61009; AID 488896, 2010; hit rate 0.96% among 320,000; ldlA[mSR-BI] CHO cells, DiI-HDL uptake fluorescence, 3 h;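 active = mean replicate inhibition of at least 70% and a set share of replicates each scoring 70 or more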
Target sequence (Q61009 whole entry, looked up): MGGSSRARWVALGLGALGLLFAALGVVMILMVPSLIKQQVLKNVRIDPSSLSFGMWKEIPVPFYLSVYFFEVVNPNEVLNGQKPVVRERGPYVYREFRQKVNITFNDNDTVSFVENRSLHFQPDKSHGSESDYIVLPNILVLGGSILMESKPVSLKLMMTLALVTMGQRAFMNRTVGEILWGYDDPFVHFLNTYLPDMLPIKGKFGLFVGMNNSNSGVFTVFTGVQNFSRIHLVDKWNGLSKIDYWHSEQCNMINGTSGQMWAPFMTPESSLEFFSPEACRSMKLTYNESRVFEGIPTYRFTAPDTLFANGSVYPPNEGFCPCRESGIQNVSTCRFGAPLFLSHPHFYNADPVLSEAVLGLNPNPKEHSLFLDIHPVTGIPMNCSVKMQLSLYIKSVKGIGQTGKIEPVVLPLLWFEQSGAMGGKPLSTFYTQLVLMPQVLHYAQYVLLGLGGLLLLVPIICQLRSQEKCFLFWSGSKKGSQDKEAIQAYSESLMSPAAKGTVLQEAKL
Kir21 inh: inhibitors of mouse Kir2.1 inward-rectifier potassium channel | B-score at 10 µM | AID 1672, 2009 | HEK293-Kir2.1, FluxOR thallium flux fluorescence; stronger effect = lower value | Inward rectifier potassium channel 2 (Mus musculus), P35561 | hit rate 0.85% among 310,000;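 active = fluorescence ratio B-score at or below minus 3 SD of library scores, with starting-brightness B-score within 2 SD, cut at about -4.2 in these data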;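 also: channel flux triggered by added potassium and thallium sulfate stimulus; B-score of peak minus minimum fluorescence over baseline after thallium stimulus; more negative B-score means stronger Kir2.1 block with less thallium influx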
Each line names hits and unclear results; the compound was inactive in the other large screens.

CCCCC(CC)C(=O)Oc1ccc(O)c(C(C)(C)C)c1 (configuration not stated)	TMEM16A inh 25
Cc1ccc(OCCn2cc(/C=C(\C#N)C(=O)NCC3CCCO3)c3ccccc32)cc1C (configuration not stated)	SR-BI HDL uptake 76
O=C(CCNC(=O)OCC1c2ccccc2-c2ccccc21)NOCc1ccccc1	none (no result: FID counter, TMEM16A inh, Kir21 inh)
Cc1ccc(NS(=O)(=O)c2cccc(C(=O)N(C)Cc3cccs3)c2)cc1	none (no result: FID counter)
COc1ccc(-c2nc(CSCC(=O)NCCC3=CCCCC3)c(C)o2)cc1OC	Kir21 inh -5.06
CCn1c(=O)c2cc(C(=O)NCc3cccs3)sc2c2ccccc21	SR-BI HDL uptake 70.9 (no result: Kir21 inh)
Cc1c(-c2ccccc2)nc2ccccc2c1C(=O)Oc1ccc([N+](=O)[O-])cc1	SR-BI HDL uptake 88
Clc1ccccc1-c1nnc2sc(-c3ccccn3)nn12	none (no result: TMEM16A inh)
COc1ccc(-c2ccc(NCCC3=CCCCC3)nn2)cc1OC	SR-BI HDL uptake 74.9
C[C@H](CO)N1C[C@H](C)[C@@H](CN(C)C(=O)NC2CCCCC2)Oc2c(NC(=O)C3CC3)cccc2C1=O	none (no result: FID counter, TMEM16A inh, Kir21 inh)
C=C(C)CC1(NC(C)c2ccccc2)CCCCC1 (configuration not stated)	Kir21 inh -4.9
CCCC(C)NCC(=O)Nc1ccccc1-c1ccccc1 (configuration not stated)	Kir21 inh -4.51
O=C(N/N=C/c1c[nH]c2ccccc12)c1cc(-c2ccc3ccccc3c2)n[nH]1	SR-BI HDL uptake 73
CCCC(=O)OC(C(=O)Nc1cc(C(F)(F)F)ccc1Cl)c1ccccc1 (configuration not stated)	none
O=C(CN1C(=O)/C(=C2\SC(=S)N(CCS(=O)(=O)O)C2=O)c2ccccc21)Nc1cccc(Br)c1	FID counter 57.6
Cc1c(C(=O)Nc2ccc(S(=O)(=O)N(C)C3CCN(C)CC3)cc2)oc2c(Cl)cccc12	Kir21 inh -5 (no result: FID counter)
COc1ccccc1-n1c(CNC(=O)c2ccco2)n[nH]c1=S	none
COc1ccccc1C(=O)NC(C(=O)NCCc1nc2ccccc2[nH]1)=C(C)C	none
CN(c1ccc(C(=O)Nc2cccnc2)cc1)S(=O)(=O)c1ccc(Cl)cc1	none
COc1cc(CNC2CCCC2)cc(Cl)c1OCc1ccccc1Cl	Kir21 inh -9.3
CC(=O)Nc1c(Cl)cc2c(c1Cl)C(=O)c1ccccc1-2	none (no result: FID counter, TMEM16A inh, Kir21 inh)
C=C(NC(=O)C(=C)NC(=O)c1csc(C2=NC3c4csc(n4)C4NC(=O)c5csc(n5)C(C(C)(O)C(C)O)NC(=O)C5CSC(=N5)/C(=C/C)NC(=O)C(C(C)O)NC(=O)c5csc(n5)C3(CC2)NC(=O)C(C)NC(=O)C(=C)NC(=O)C(=C)NC(=O)C(C(C)C)NC2C=Cc3c(C(C)O)cc(nc3C2O)C(=O)OC4C)n1)C(N)=O (configuration not stated)	SR-BI DiI-HDL act 143.3 (no result: FID counter, TMEM16A inh, Kir21 inh)
Cc1ccc(S(=O)(=O)N2[C@@H](c3cccc(Cl)c3)C(C(=O)O)=CC[C@H]2c2ccc(C(C)C)cc2)cc1	TMEM16A inh 100 (no result: FID counter, Kir21 inh)
CC(C)n1c(SCc2ccccc2F)nc2c1c(=O)n(C)c(=O)n2C	Kir21 inh -4.6
Cc1cc(NC(=O)c2ccc(C#N)cc2)n(-c2ccccn2)n1	ANO1 activ -30
CN(Cc1ccc(C(C)(C)C)cc1)C(=O)Cc1ccc(S(=O)(=O)N2CCOCC2)s1	none (no result: FID counter, TMEM16A inh, SR-BI DiI-HDL act, SR-BI HDL uptake, Kir21 inh)
CC(/C=C1\SC(=S)N(CC(=O)O)C1=O)=C\c1ccccc1	none (no result: SR-BI DiI-HDL act, SR-BI HDL uptake)
CN(C)c1nc2c(c(=O)n(C)c(=O)n2C)n1Cc1ccccc1	none
COc1ccc(C(=O)Nc2oc(-c3ccccc3)c(-c3ccccc3)c2C#N)cc1OC	SR-BI HDL uptake 82
COc1cccc(-c2c(-c3cc(OC)cc(OC)c3)n(C)c3ccc(-c4ccc5[nH]ccc5c4)cc23)c1	none (no result: FID counter, TMEM16A inh, Kir21 inh)
C=CCn1c(SCC(=O)Nc2nncs2)nnc1-c1ccco1	none (no result: SR-BI DiI-HDL act, SR-BI HDL uptake)
COc1cccc(CN(C)C(=O)c2cc(COc3ccc(-n4cncn4)cc3)on2)c1	TMEM16A inh 25
Cc1cccc(/C=C2\Sc3ccc(C(=O)NCC4CCCO4)cc3N(C)C2=O)c1 (configuration not stated)	SR-BI HDL uptake 92
Cn1c(-c2ccc(F)cc2)cnc1NCc1ccc(C#N)cc1	none
O=C(c1cccs1)N1CCN(C23CC4CC(CC(C4)C2)C3)CC1	none
Cc1cccc(COc2ccccc2C(=O)N(C)CC(=O)Nc2cccc(F)c2)c1	none (no result: FID counter, TMEM16A inh, Kir21 inh)
CC1(C)[C@@H](O)CC[C@]2(C)C3C(O)C=C4[C@H]5C[C@@](C)(C(=O)O)CC[C@]5(C)CC[C@]4(C)[C@]3(C)CC[C@@H]12 (some centres not stated)	TMEM16A inh 100 (no result: FID counter, ANO1 activ, SR-BI DiI-HDL act, SR-BI HDL uptake)
CCOc1ccccc1NC(=O)C(OC(=O)c1ccc(O)cc1)c1ccccc1 (configuration not stated)	TMEM16A inh 25
O=C(Nc1ccccc1)c1ccc(NCc2cccnc2)c(S(=O)(=O)N2CCOCC2)c1	ANO1 activ -6.8
CN(CC(=O)Nc1ccccc1Oc1ccccc1)Cc1ccccc1F	Kir21 inh -5.12
O=[N+]([O-])c1ccc(O)c(/C=N/n2c(CO)nc3ccccc32)c1	none
NC(=O)c1ncn([C@@H]2O[C@H](CNCc3ccc(OCC(=O)Nc4ccccn4)cc3)[C@@H](O)[C@H]2O)n1	none (no result: FID counter, ANO1 activ, TMEM16A inh, Kir21 inh)
N#Cc1nc(COc2ccccc2Cl)oc1N1CCCC1	none
CCCCNC(=O)c1onc(CSc2ccc(C(C)C)cc2)c1C(=O)O	TMEM16A inh 25
O=C1CSC(c2cccc(O)c2)N1Cc1ccccc1 (configuration not stated)	none
CCC(=O)Nc1ccc(NC(=S)NC(=O)/C=C/c2ccco2)cc1	SR-BI HDL uptake 89
CN(C)c1ccc(C=NNC(=O)c2cccc3ccccc23)c(Cl)c1	SR-BI HDL uptake 75.2 (no result: FID counter, TMEM16A inh, Kir21 inh)
CN(c1ccccc1)S(=O)(=O)c1ccc(NC(=O)c2ccccc2)cc1	none
Cc1[nH]n(-c2ccccc2)c(=O)c1C(c1cccc([N+](=O)[O-])c1)c1c(C)[nH]n(-c2ccccc2)c1=O	none
O=C(Nc1ncc(S(=O)(=O)c2ccc([N+](=O)[O-])cc2)s1)c1cccc2ccccc12	ANO1 activ -5.34, TMEM16A inh 25
CCCOc1ccc(/C=C2\SC(=S)N(CC3CCCO3)C2=O)cc1 (configuration not stated)	none
O=C(O)CCC(=O)N1N=C(c2ccccc2)CC1c1ccc2c(c1)OCO2 (configuration not stated)	none
CCOc1ccc(C(F)(F)F)cc1NC(=O)c1ccc(OC)c([N+](=O)[O-])c1	SR-BI HDL uptake 80
COC(=O)c1sc2ccccc2c1NC(=O)c1ccc(S(=O)(=O)N2CC(C)CC(C)C2)cc1 (configuration not stated)	none
CN1CCN(c2nc(-c3ccccc3)c3cc(Cl)ccc3n2)CC1	Kir21 inh -9.63
CC(Oc1ccccc1)c1ccnn1S(=O)(=O)c1ccccc1 (configuration not stated)	Kir21 inh -8.6
